For test [1], the system named is Candida albicans. The test is described as follows: Antifungal activity against Candida albicans IMRU 3669 at 5 mg/ml by agar disk diffusion assay. Format: functional. As to conditions: Candida albicans, IMRU 3669; read-out: DIZ. The procedure, abridged: (§1)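 Fungi maintained on Czapek's Dox agar; agar well diffusion with 1 cm wells and […] of each concentration (1, 2.5, 5 mg/mL) in DMF; inhibition zone diameter measured.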

The subject of test [2] is Aspergillus niger. The test is described as follows: Antifungal activity against Aspergillus niger IMI 31726 at 5 mg/ml by agar disk diffusion assay. Format: functional. The note with it: read-out: DIZ.
For the next test, the system named is Hepatovirus A. The test can be described thus: Antiviral activity against Hepatitis A virus infected african green monkey Vero cells at 10^-4 dilution of 5 mg/ml by plaque formation assay. Format: functional. The procedure, abridged:
(§2)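 Compound dilutions prepared from a 5 mg/mL DMSO stock, using the maximum non-toxic dilution for Vero cells over 3 days; 0.1 mL virus (10³) mixed with 0.1 mL compound for 1 h at room temperature; mixture inoculated onto washed Vero monolayers in 12-well plates and adsorbed at 37 °C; 2× MEM/agarose overlay applied; read-out % reduction in plaque count versus untreated virus control.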

For the next test, the system named is Human alphaherpesvirus 1. The test can be described thus: Antiviral activity against HSV1 infected african green monkey Vero cells at 10^-4 dilution of 5 mg/ml by plaque formation assay. Format: functional. An outline of the steps: as §2
The subject of a further test is Coxsackievirus B4. The test is described as follows: Antiviral activity against Coxsackievirus B4 infected african green monkey Vero cells at 10^-4 dilution of 5 mg/ml by plaque formation assay. Format: functional, organism-based. The procedure, abridged: as §2
A further test has as its system Escherichia coli. The test can be described thus: Antibacterial activity against Escherichia coli NCTC 10416 at 5 mg/ml by agar disk diffusion assay. Format: functional. As to conditions: read-out: DIZ. (In general: In agar diffusion tests the substance spreads into inoculated agar from a disc or well.)
Test [3] deals with Salmonella typhi. The test can be described thus: Antibacterial activity against Salmonella typhi NCIMB 9331 at 5 mg/ml by agar disk diffusion assay. Format: functional, Salmonella enterica subsp. enterica serovar Typhi. The note with it: Salmonella enterica, read-out: DIZ.
The test system of test [4] is Bacillus subtilis. The test is described as follows: Antibacterial activity against Bacillus subtilis NCTC 1040 at 5 mg/ml by agar disk diffusion assay. Format: functional. The note with it: read-out: DIZ.
The subject of test [5] is Staphylococcus aureus. The test can be described thus: Antibacterial activity against Staphylococcus aureus NCTC 7447 at 5 mg/ml by agar disk diffusion assay. Format: functional. As to conditions: read-out: DIZ.
The test system of test [6] is Bacillus subtilis. The test can be described thus: Antibacterial activity against Bacillus subtilis NCIB 3610 at 5 mg/ml by agar disk diffusion assay. Format: functional. The note with it: Bacillus subtilis, NCIB 3610; read-out: DIZ.
Test [7] has as its system Candida albicans. The test can be described thus: Antifungal activity against Candida albicans IMRU 3669 at 1 mg/ml by agar disk diffusion assay. Format: functional. As to conditions: read-out: DIZ. The procedure, abridged:
as §1

Test [8] deals with Bacillus subtilis. The test is described as follows: Antimicrobial activity against Bacillus subtilis NCTC 1040 by macrotube dilution assay. Format: functional.
Test [9] has as its system Staphylococcus aureus. The test can be described thus: Antimicrobial activity against Staphylococcus aureus NCTC 7447 by macrotube dilution assay. Format: functional.
In another test the test system is Klebsiella pneumoniae. The test can be described thus: Antimicrobial activity against Klebsiella pneumoniae NCIMB 9111 by macrotube dilution assay. Format: functional.
Test [10] concerns Salmonella typhi. The test is described as follows: Antimicrobial activity against Salmonella typhi NCIMB 9331 by macrotube dilution assay. Format: functional, Salmonella enterica subsp. enterica serovar Typhi. The note with it: Salmonella enterica.
The subject of test [11] is Candida albicans. The test is described as follows: Antifungal activity against Candida albicans IMRU 3669 by macrotube dilution assay. Format: functional. The procedure, abridged: (§3)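 Macrotube twofold dilution per NCCLS/CLSI guidelines for fungi; 2 mg compound in 2.0 mL DMF, serially diluted across 14 tubes of Czapek's Dox medium, with a control tube; inoculum added to halve the concentration; 30 °C for 72 h; MIC is the lowest concentration without visible growth.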

Test [12] has as its system Aspergillus niger. The test can be described thus: Antifungal activity against Aspergillus niger Ferm-BAM C-21 by macrotube dilution assay. Format: functional. An outline of the steps: as §3
For test [13], the system named is Pseudomonas aeruginosa. The test can be described thus: Antibacterial activity against Pseudomonas aeruginosa NCIB 9016 at 1 mg/ml by agar disk diffusion assay. Format: functional. The note with it: Pseudomonas aeruginosa, NCIB 9016; read-out: DIZ.
In test [14] the test system is Pseudomonas aeruginosa. The test is described as follows: Antibacterial activity against Pseudomonas aeruginosa NCIB 9016 at 2.5 mg/ml by agar disk diffusion assay. Format: functional. The note with it: Pseudomonas aeruginosa, NCIB 9016; read-out: DIZ.
Test [15] has as its system Pseudomonas aeruginosa. The test can be described thus: Antibacterial activity against Pseudomonas aeruginosa NCIB 9016 at 5 mg/ml by agar disk diffusion assay. Format: functional. The note with it: Pseudomonas aeruginosa, NCIB 9016; read-out: DIZ.
The subject of test [16] is Bacillus subtilis. The test is described as follows: Antibacterial activity against Bacillus subtilis NCIB 3610 at 1 mg/ml by agar disk diffusion assay. As to conditions: Bacillus subtilis, NCIB 3610; read-out: DIZ. Format: functional.
Test [17] concerns Bacillus subtilis. The test can be described thus: Antibacterial activity against Bacillus subtilis NCIB 3610 at 2.5 mg/ml by agar disk diffusion assay. Format: functional. The note with it: Bacillus subtilis, NCIB 3610; read-out: DIZ.
Test [18] relates to Candida albicans. The test can be described thus: Antifungal activity against Candida albicans IMRU 3669 at 2.5 mg/ml by agar disk diffusion assay. Format: functional. As to conditions: read-out: DIZ. The procedure, abridged:
as §1

Test [19] deals with Aspergillus niger. The test can be described thus: Antifungal activity against Aspergillus niger Ferm-BAM C-21 at 5 mg/ml by agar disk diffusion assay. Format: functional. As to conditions: read-out: DIZ. The procedure, abridged: as §1
Test [20] deals with Aspergillus niger. The test can be described thus: Antifungal activity against Aspergillus niger Ferm-BAM C-21 at 2.5 mg/ml by agar disk diffusion assay. Format: functional. The note with it: read-out: DIZ. An outline of the steps:
as §1

Test [21] in a line: Antitumor activity against mouse EAC cells assessed as inhibition of cell viability at 100 ug/ml after 2 hrs by trypan blue exclusion assay. The note with it: Ehrlich. Format: functional. The procedure, abridged:
(§4)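 EAC cells aspirated from ascitic fluid of inoculated mice and diluted in saline; 0.1 mL cell suspension, 0.8 mL RPMI 1640 and 0.1 mL compound (25, 50 or 100) incubated 2 h at 37 °C; non-viable cells counted by trypan blue exclusion; % non-viable = dead/total × 100.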

The nature of test [22]: Antitumor activity against mouse EAC cells assessed as inhibition of cell viability at 50 ug/ml after 2 hrs by trypan blue exclusion assay. Format: functional. As to conditions: Ehrlich. An outline of the steps: as §4
Test [23] can be described thus: Antitumor activity against mouse EAC cells assessed as inhibition of cell viability at 25 ug/ml after 2 hrs by trypan blue exclusion assay. Format: functional. As to conditions: Ehrlich. An outline of the steps: as §4
The next test relates to HepG2. The test can be described thus: Cytotoxicity against human HepG2 cells assessed as surviving fraction after 48 hrs by SRB assay. The note with it: hepg2. Format: functional, cell-based. The procedure, abridged: (§5)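 Cells seeded at 10⁴ cells/well and left 24 h to attach, then exposed to […] in triplicate wells per dose. Incubation 48 h, 37 °C, 5% CO₂. Cells fixed and stained with sulforhodamine B, excess dye removed with acetic acid, bound dye taken up in Tris EDTA and read on an ELISA reader. Surviving fraction plotted against concentration.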

The next test relates to MCF7. The test can be described thus: Cytotoxicity against human MCF7 cells assessed as surviving fraction after 48 hrs by SRB assay. Format: functional, cell-based. The note with it: Homo sapiens, MCF7, 48 h; read-out: IC50. An outline of the steps:
as §5
In general terms: Sulforhodamine B stains cellular protein and so reports cell mass.

The subject of another test is HeLa. The test is described as follows: Cytotoxicity against human HeLa cells assessed as surviving fraction after 48 hrs by SRB assay. Format: functional, cell-based. The note with it: hela. The procedure, abridged:
as §5

Values after ≈ are worked out from the molar mass of the structure shown. Active and inactive are the calls of the source. The rule behind the calls is not given here.

On to `N=C1C(=S)N(c2ccc(I)cc2)C(=O)N1c1cc(Cl)c(Cl)cc1Cl`, for which the zone of inhibition at 5000 µg/mL was 17 mm in the test with Candida albicans [1]; 20 mm in the test with Aspergillus niger [2]; 16.5 mm in the test with Escherichia coli; 17 mm with Salmonella typhi [3]; 17 mm in the test on Bacillus subtilis [4]; 18 mm in the test with Staphylococcus aureus [5]. In addition, the Activity in the test on Hepatovirus A was 40%. The result in the test on Human alphaherpesvirus 1 and in the test with Coxsackievirus B4 was inactive.
Broadly, the MIC is the lowest concentration found to suppress growth. On to `O=C1N(c2ccc(Cl)cc2)CC(=S)N1c1ccc(Cl)c(Cl)c1`, for which the zone of inhibition at 5000 µg/mL with Bacillus subtilis [6] worked out at 20 mm; with Candida albicans [1] it was 32 mm; in the test on Pseudomonas aeruginosa [15] it was 37 mm. Also, the zone of inhibition at 1000 µg/mL in the test with Candida albicans [7] turned out to be 25 mm; with Pseudomonas aeruginosa [13], 29 mm; in the test with Bacillus subtilis [16], 19 mm. For the same molecule, the MIC with Bacillus subtilis [8] is 1.95 µg/mL (≈ 5.25 µM); against Staphylococcus aureus [9], 15.6 µg/mL (≈ 42 µM); in the test with Klebsiella pneumoniae, 3.9 µg/mL (≈ 10.5 µM); in the test with Salmonella typhi [10], 0.49 µg/mL (≈ 1.32 µM); against Candida albicans [11] it was 0.97 µg/mL (≈ 2.61 µM); against Aspergillus niger [12], 31.3 µg/mL (≈ 84.2 µM). For the same molecule, the zone of inhibition at 2500 µg/mL is 32 mm with Pseudomonas aeruginosa [14] and 20 mm in the test on Bacillus subtilis [17].
On to `CC1OC(=N)C(=S)N1c1ccc(Cl)c(Cl)c1` (stereo unspecified), for which the zone of inhibition at 5000 µg/mL with Bacillus subtilis [6] was found to be 33 mm; in the test on Candida albicans [1], 39 mm; with Aspergillus niger [19] it was 20 mm; in the test on Pseudomonas aeruginosa [15] it was 41 mm. The values for the zone of inhibition at 1000 µg/mL with Candida albicans [7], in the test on Pseudomonas aeruginosa [13] and in the test on Bacillus subtilis [16] were 21 mm, 15 mm and 20 mm, respectively. In addition, the zone of inhibition at 2500 µg/mL stood at 33 mm in the test on Candida albicans [18], 11 mm in the test with Aspergillus niger [20], 29 mm in the test on Pseudomonas aeruginosa [14] and 27 mm in the test with Bacillus subtilis [17].
Take `N=C1C(=S)N(c2ccc(Cl)cc2)C(=O)N1c1cccc2ccccc12`: the zone of inhibition at 5000 µg/mL with Bacillus subtilis [6] was found to be 19 mm; in the test with Candida albicans [1] it was 14 mm; with Aspergillus niger [19] it was 12 mm; with Pseudomonas aeruginosa [15] it was 18 mm. Besides, the zone of inhibition at 2500 µg/mL in the test with Candida albicans [18] was found to be 12 mm; in the test with Pseudomonas aeruginosa [14] it was 16 mm; with Bacillus subtilis [17], 18 mm. Also, the figures for the zone of inhibition at 1000 µg/mL in the test with Pseudomonas aeruginosa [13] and in the test with Bacillus subtilis [16] were 15 mm and 17 mm, respectively.
For the molecule `N=C1C(=S)N(c2ccc(Br)cc2)C(=O)N1c1cc(Cl)c(Cl)cc1Cl`, the zone of inhibition at 5000 µg/mL in the test on Candida albicans [1] was determined as 14 mm; in the test on Escherichia coli, 16 mm; in the test with Salmonella typhi [3], 18 mm; in the test with Bacillus subtilis [4] it was 16 mm; with Staphylococcus aureus [5] it was 16.5 mm.
Regarding `N=C1C(=S)N(c2ccc(Br)cc2)C(=O)N1c1ccc2c(c1)Cc1ccccc1-2`, the zone of inhibition at 5000 µg/mL in the test with Candida albicans [1] was 13 mm; in the test with Escherichia coli it was 14 mm; with Salmonella typhi [3], 16 mm; in the test with Bacillus subtilis [4], 13 mm. Also, the outcome in the test on Hepatovirus A, with Human alphaherpesvirus 1 and in the test on Coxsackievirus B4 was inactive.
Usually inhibition stands for the change of the read-out against control, counted positive when it falls. The term IC50 denotes the midpoint of a concentration-inhibition curve. `O=C1N(c2ccc(Cl)cc2)CC(=S)N1c1ccc(Cl)cc1`: in test [21], the inhibition at 100 µg/mL amounted to 100%. Further, the inhibition at 50 µg/mL in test [22] was 100%. In addition, the inhibition at 25 µg/mL in test [23] worked out at 90%. The IC50 entry in the test with HepG2 is “Not Active”; in the test on MCF7, 9.36 µg/mL (≈ 27.8 µM); in the test on HeLa, “Not Active”.

(Values after ChEMBL document CHEMBL1155362, “Synthesis, characterization and derivatization of some novel types of mono- and bis-imidazolidineiminothiones and imidazolidineiminodithiones with antitumor, antiviral, antibacterial and antifungal activities--part I” (Eur J Med Chem, 2009).)
